We go through three molecules from ChEMBL document CHEMBL3425411, “Synthesis of β-Carboline-Based N-Heterocyclic Carbenes and Their Antiproliferative and Antimetastatic Activities against Human Breast Cancer Cells” (J Med Chem, 2015).

Active and inactive are the calls of the source. No cut-off for these calls is given here.

The subject of experiment [1] is MDA-MB-231. The experiment can be described thus: Cell cycle arrest in human MDA-MB-231 cells assessed as accumulation at G0/G1 phase at 10 uM after 24 hrs by propidium iodide staining-based flow cytometric analysis (reference value: 44.3 to 47.1%). Format: functional. In general terms: In flow cytometry, cells or beads pass a laser one at a time.
Experiment [2] has as its system MDA-MB-231. The experiment can be described thus: Downregulation of CDC25C expression in human MDA-MB-231 cells at 7.5 to 10 uM after 24 hrs by Western blot analysis. Format: functional, cell-based. The essentials:
(§1)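 Cells were treated for 24 h. Lysates were made in RIPA buffer, and 40 μg protein was resolved on 10–15% SDS-PAGE and transferred to PVDF. Membranes were blocked with 5% milk and probed overnight at 4 °C with primary antibodies, then HRP secondaries. Detection was by ECL with β-actin as loading control. Blots represent three independent experiments.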
A general note: A western blot detects proteins with antibodies after separation by electrophoresis.

Experiment [3] deals with MDA-MB-231. The experiment can be described thus: Cell cycle arrest in human MDA-MB-231 cells assessed as accumulation at G2/M phase after 24 hrs by propidium iodide staining-based flow cytometric analysis. Format: functional.
Experiment [4] has as its system MDA-MB-231. The experiment can be described thus: Induction of apoptosis in human MDA-MB-231 cells assessed as early apoptotic cells at 12.5 uM after 24 hrs by annexin V-propidium iodide/Alexa Fluor 488 staining-based flow cytometric analysis (reference value: 4.05 to 4.68%). Format: functional.
In experiment [5] the test system is MDA-MB-231. The experiment can be described thus: Induction of apoptosis in human MDA-MB-231 cells assessed as late apoptotic cells at 12.5 uM after 24 hrs by annexin V-propidium iodide/Alexa Fluor 488 staining-based flow cytometric analysis (reference value: 2.08 to 3.78%). Format: functional. The method in brief:
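MDA-MB-231 cells, about 2 × 10⁵ per well, seeded in triplicate and treated for 24 h in RPMI-1640 with 10% FBS. Stained with Alexa Fluor 488 annexin V and propidium iodide, then read by flow cytometry. AV+/PI+ events were counted as late apoptotic and reported as percentage of cells relative to control. Three independent experiments, mean ± SEM.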

Experiment [6] has as its system MDA-MB-231. The experiment can be described thus: Antiinvasive activity against human MDA-MB-231 cells at 2.5 uM after 48 hrs by transwell assay. Format: functional, cell-based. The method in brief: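 Matrigel (growth factor reduced, diluted in serum-free medium) coated on 8 μm pore polycarbonate transwell membranes, set 2 h at 37 °C. 30 000 cells/well seeded in RPMI-1640 with 1% FBS plus compound; lower chamber had 10% FBS as chemoattractant. After 48 h, non-invaded cells were swabbed off and invaded cells were methanol-fixed and stained with 0.1% crystal violet. At least 10 random fields were counted and expressed versus control.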

Experiment [7] has as its system MDA-MB-231. The experiment can be described thus: Cell cycle arrest in human MDA-MB-231 cells assessed as accumulation at G2/M phase at 10 uM after 24 hrs by propidium iodide staining-based flow cytometric analysis (reference value: 18.2 to 23.1%). Format: functional.
The test system of experiment [8] is MDA-MB-231. The experiment can be described thus: Induction of apoptosis in human MDA-MB-231 cells assessed as PARP cleavage at 7.5 to 10 uM after 24 hrs by Western blot analysis. Format: functional, cell-based. The method in brief:
as §1

Experiment [9] concerns MDA-MB-231. The experiment can be described thus: Downregulation of Bcl-XL expression in human MDA-MB-231 cells at 7.5 to 10 uM after 24 hrs by Western blot analysis. Format: functional, cell-based. The method in brief:
as §1

Experiment [10] concerns MDA-MB-231. The experiment can be described thus: Upregulation of cleaved caspase-3 expression in human MDA-MB-231 cells at 7.5 to 10 uM after 24 hrs by Western blot analysis. Format: functional, cell-based. The method in brief:
(§2)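 MDA-MB-231 cells treated 24 h, then lysed in RIPA buffer. 40 μg protein run on 10–15% SDS–PAGE and transferred to PVDF. Blocked in 5% milk, probed overnight at 4 °C with primary antibodies (phospho- and total ERK1/2, JNK, p38, cleaved caspase-3), then HRP secondary. ECL detection with β-actin as loading control. Blots representative of three experiments.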

Experiment [11] concerns the target MAP kinase p38 (Homo sapiens) (UniProt O15264+Q15759+Q16539+P53778). The experiment can be described thus: Induction of p38 MAPK phosphorylation in human MDA-MB-231 cells at 7.5 to 10 uM after 24 hrs by Western blot analysis. Format: cell-based. The method in brief:
as §2

For experiment [12], the system named is MDA-MB-231. The experiment can be described thus: Downregulation of Bcl-2 expression in human MDA-MB-231 cells at 7.5 to 10 uM after 24 hrs by Western blot analysis. Format: functional, cell-based. The method in brief:
as §1

Experiment [13] relates to MDA-MB-231. The experiment can be described thus: Induction of apoptosis in human MDA-MB-231 cells assessed as depolarization of mitochondrial membrane potential after 24 hrs by JC-1 staining-based flow cytometric analysis. Format: functional, cell-based. The essentials:
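Cells were seeded in 60 mm dishes, grown 24 h, then treated with compound for 24 h. Cells were stained with JC-1 and analysed by flow cytometry. Depolarization was read as green-only cells and as a fall in red/green fluorescence ratio, normalized to control. Three independent experiments, mean ± SEM.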

Experiment [14] relates to MDA-MB-231. The experiment can be described thus: Downregulation of survivin expression in human MDA-MB-231 cells at 7.5 to 10 uM after 24 hrs by Western blot analysis. Format: functional, cell-based. The essentials:
as §1

Experiment [15] concerns the target Matrix metalloproteinase-9 (Homo sapiens) (UniProt P14780). The experiment can be described thus: Inhibition of MMP-9 in human MDA-MB-231 cells at 1 to 7.5 uM after 24 hrs by gelatin zymographic method. Format: cell-based. The method in brief: (§3)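 MDA-MB-231 cells, 1 × 10⁵ per well, treated 24 h with 0, 1, 2.5, 5 or 7.5 μM. Conditioned medium centrifuged and equal protein loaded on 8% SDS–PAGE containing 0.1% gelatin, run at 80 V. Triton X-100 washes, then developed 20 h at 37 °C in Tris-HCl pH 7.5 with NaCl, CaCl₂ and ZnCl₂. Coomassie stain, then destain.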

Experiment [16] concerns the target c-Jun N-terminal kinase, JNK (Homo sapiens) (UniProt P45983+P53779+P45984). The experiment can be described thus: Inhibition of SAPK/JNK phosphorylation in human MDA-MB-231 cells at 7.5 to 10 uM after 24 hrs by Western blot analysis. Format: cell-based. The method in brief:
as §2

For experiment [17], the system named is MDA-MB-231. The experiment can be described thus: Cell cycle arrest in human MDA-MB-231 cells assessed as accumulation at S phase at 10 uM after 24 hrs by propidium iodide staining-based flow cytometric analysis (reference value: 32.5 to 34.7%). Format: functional.
The target of experiment [18] is Mitogen-activated protein kinase; ERK1/ERK2 (Homo sapiens) (UniProt P27361+P28482). The experiment can be described thus: Inhibition of ERK1/2 phosphorylation in human MDA-MB-231 cells at 7.5 to 10 uM after 24 hrs by Western blot analysis. Format: cell-based. The essentials: as §2
Experiment [19] concerns the target 72 kDa type IV collagenase (Homo sapiens) (UniProt P08253). The experiment can be described thus: Inhibition of MMP-2 in human MDA-MB-231 cells at 1 to 7.5 uM after 24 hrs by gelatin zymographic method. Format: cell-based. The method in brief: as §3
Experiment [20] concerns MDA-MB-231. The experiment can be described thus: Antimigratory activity against human MDA-MB-231 cells at 1 to 7.5 uM after 12 to 24 hrs by wound healing assay. Format: functional, cell-based. The essentials:
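2 × 10⁵ cells were plated in six-well plates and scratched with a 200 μL tip. Debris was removed, then cells were treated (0, 1, 2.5, 5, 7.5 μM; or 0–5 μM). The wound was photographed at 0, 12 and 24 h under 100× phase contrast. Area was measured as percent wound closure versus control. Three independent experiments, mean ± SEM.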

The test system of experiment [21] is MDA-MB-231. The experiment can be described thus: Downregulation of cyclin B expression in human MDA-MB-231 cells at 7.5 to 10 uM after 24 hrs by Western blot analysis. Format: functional, cell-based. The essentials:
as §1

Experiment [22] concerns MDA-MB-231. The experiment can be described thus: Downregulation of CDK1 expression in human MDA-MB-231 cells at 7.5 to 10 uM after 24 hrs by Western blot analysis. Format: functional, cell-based. The essentials:
as §1

Experiment [23] relates to MDA-MB-231. The experiment can be described thus: Induction of apoptosis in human MDA-MB-231 cells assessed as PARP cleavage at 5 to 7.5 uM after 24 hrs by Western blot analysis. Format: functional, cell-based. The essentials:
as §1

Chain of Matrix metalloproteinase-9 (Homo sapiens) (P14780 whole entry): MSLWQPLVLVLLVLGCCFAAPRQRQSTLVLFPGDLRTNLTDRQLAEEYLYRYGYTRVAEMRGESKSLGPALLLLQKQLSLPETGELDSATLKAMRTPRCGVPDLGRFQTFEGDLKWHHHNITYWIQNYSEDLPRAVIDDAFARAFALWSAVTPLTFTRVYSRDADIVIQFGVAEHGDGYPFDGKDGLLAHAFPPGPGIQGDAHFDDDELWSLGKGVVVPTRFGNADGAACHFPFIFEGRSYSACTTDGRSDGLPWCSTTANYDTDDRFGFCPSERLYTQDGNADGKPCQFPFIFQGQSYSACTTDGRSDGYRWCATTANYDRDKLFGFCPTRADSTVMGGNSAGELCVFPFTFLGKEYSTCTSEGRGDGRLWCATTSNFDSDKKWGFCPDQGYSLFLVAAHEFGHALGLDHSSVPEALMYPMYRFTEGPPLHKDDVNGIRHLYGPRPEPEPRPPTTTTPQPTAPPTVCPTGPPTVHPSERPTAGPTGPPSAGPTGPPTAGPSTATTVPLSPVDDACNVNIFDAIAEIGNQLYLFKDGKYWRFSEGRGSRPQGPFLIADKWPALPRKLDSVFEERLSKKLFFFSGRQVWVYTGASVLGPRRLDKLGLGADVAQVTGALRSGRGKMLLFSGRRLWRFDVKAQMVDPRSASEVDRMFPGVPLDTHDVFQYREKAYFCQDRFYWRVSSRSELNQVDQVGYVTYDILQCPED
Chain of Mitogen-activated protein kinase; ERK1/ERK2 (Homo sapiens) (P27361 whole entry, looked up): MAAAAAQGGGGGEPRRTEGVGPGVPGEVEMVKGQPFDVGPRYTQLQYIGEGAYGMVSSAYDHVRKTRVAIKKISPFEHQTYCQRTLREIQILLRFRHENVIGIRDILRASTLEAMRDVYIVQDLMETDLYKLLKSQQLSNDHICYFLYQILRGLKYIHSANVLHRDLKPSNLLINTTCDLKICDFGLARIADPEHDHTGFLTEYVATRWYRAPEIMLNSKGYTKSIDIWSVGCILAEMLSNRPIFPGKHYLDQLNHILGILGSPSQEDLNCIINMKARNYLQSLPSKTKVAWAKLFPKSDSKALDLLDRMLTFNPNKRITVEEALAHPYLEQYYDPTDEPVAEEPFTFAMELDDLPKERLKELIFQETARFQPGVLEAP
Chain of Mitogen-activated protein kinase; ERK1/ERK2 (Homo sapiens) (P28482 whole entry, looked up): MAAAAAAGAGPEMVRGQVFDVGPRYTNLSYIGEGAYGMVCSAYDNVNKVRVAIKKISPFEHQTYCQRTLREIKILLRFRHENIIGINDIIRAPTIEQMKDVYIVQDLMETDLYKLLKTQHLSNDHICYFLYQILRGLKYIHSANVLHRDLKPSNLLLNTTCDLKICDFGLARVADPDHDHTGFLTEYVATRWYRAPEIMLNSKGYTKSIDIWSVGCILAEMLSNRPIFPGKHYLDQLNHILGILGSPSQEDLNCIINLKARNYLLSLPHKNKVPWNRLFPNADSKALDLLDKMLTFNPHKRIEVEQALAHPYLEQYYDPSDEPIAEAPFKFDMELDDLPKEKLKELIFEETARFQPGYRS
Chain of 72 kDa type IV collagenase (Homo sapiens) (P08253 110-660 limits assumed): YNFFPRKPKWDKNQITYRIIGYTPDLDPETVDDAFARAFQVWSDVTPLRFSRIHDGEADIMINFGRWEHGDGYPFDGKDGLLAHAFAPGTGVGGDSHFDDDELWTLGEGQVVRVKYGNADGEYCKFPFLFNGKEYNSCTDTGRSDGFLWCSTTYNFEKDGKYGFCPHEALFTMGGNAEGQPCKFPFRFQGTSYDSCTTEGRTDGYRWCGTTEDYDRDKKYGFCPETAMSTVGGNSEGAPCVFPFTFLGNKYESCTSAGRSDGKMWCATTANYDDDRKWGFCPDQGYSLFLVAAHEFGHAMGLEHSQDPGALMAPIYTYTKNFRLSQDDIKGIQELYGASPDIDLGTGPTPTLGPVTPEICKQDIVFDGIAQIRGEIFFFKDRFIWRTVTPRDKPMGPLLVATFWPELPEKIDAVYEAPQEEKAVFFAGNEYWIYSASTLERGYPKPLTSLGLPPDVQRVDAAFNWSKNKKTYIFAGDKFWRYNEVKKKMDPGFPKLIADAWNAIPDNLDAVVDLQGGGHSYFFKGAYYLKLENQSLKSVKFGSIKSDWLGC

With `COC(=O)c1cc2c3ccccc3[nH]c2c2cn(-c3ccc(C)cc3Br)c[n+]12.[Cl-]`, the Activity with MDA-MB-231 [1] was 35.3%; in the experiment with MDA-MB-231 [3], “Dose-dependent effect”; with MDA-MB-231 [4], 64.96%; in the experiment with MDA-MB-231 [5], 17.42%; in the experiment on MDA-MB-231 [7] it was 38.2%; in the experiment with MDA-MB-231 [13], “Dose-dependent effect”. Further, the Activity with MDA-MB-231 [17] amounted to 26.3%. For the same molecule, the result (with MDA-MB-231 [2]; in the experiment on MDA-MB-231 [6]; in the experiment with MDA-MB-231 [8]; with MDA-MB-231 [9]; in the experiment on MDA-MB-231 [10]; in experiment [11]) was Active. Further, the result in the experiment on MDA-MB-231 [12], in the experiment on MDA-MB-231 [14], with MDA-MB-231 [20], with MDA-MB-231 [21] and in the experiment with MDA-MB-231 [22] was Active. For the same molecule, the inhibition entry in experiment [15], in [16], in [18] and in experiment [19] was “Active” throughout.
On to `COC(=O)c1cc2c3ccccc3[nH]c2c2cn(-c3ccc(C(F)(F)F)cc3)c[n+]12.[Cl-]`, for which the Activity in the experiment on MDA-MB-231 [1] was 31.1%; in the experiment with MDA-MB-231 [3] it was “Dose-dependent effect”; with MDA-MB-231 [4] it was 31.17%; with MDA-MB-231 [5] it was 13.43%; in the experiment on MDA-MB-231 [7], 39%; in the experiment with MDA-MB-231 [13], “Dose-dependent effect”. Also, in the experiment on MDA-MB-231 [17], the Activity turned out to be 29.7%. Besides, the outcome (in the experiment with MDA-MB-231 [2]; in the experiment with MDA-MB-231 [6]; with MDA-MB-231 [8]; in the experiment with MDA-MB-231 [9]; with MDA-MB-231 [10]; in experiment [11]) was Active. The outcome in the experiment with MDA-MB-231 [12], in the experiment with MDA-MB-231 [14], in the experiment with MDA-MB-231 [20], with MDA-MB-231 [21] and in the experiment with MDA-MB-231 [22] was Active. In addition, the inhibition result in experiment [15], in [16], in experiment [18] and in experiment [19] was “Active” each time.
Regarding `COC(=O)c1cc2c3ccccc3[nH]c2c2cn(-c3ccc(F)cc3Cl)c[n+]12.[Cl-]`, the Activity entry in the experiment with MDA-MB-231 [3] and with MDA-MB-231 [13] was “Dose-dependent effect” each time. In addition, in the experiment with MDA-MB-231 [23], the result was Active.
